Measured values: ChEMBL document CHEMBL3739268, “Structure activity relationships of 4-hydroxy-2-pyridones: A novel class of antituberculosis agents” (Eur J Med Chem, 2015)
In brackets after ≈: the same amount, converted by molar mass.

What was measured:
[1] = tested on: Mycobacterium tuberculosis; assay: Antituberculosis activity against Mycobacterium tuberculosis H37Rv ATCC 27294 after 5 days; format: functional; conditions: H37Rv ATCC 27294, 120 h
[2] = Solubility of the compound at pH 6.8 after 24 hrs by shake flask method; format: physicochemical; conditions: buffer
Procedure, shortened: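 High-throughput equilibrium shake-flask method. DMSO stock evaporated in filter vials, aqueous buffer added, shaken 24 h on an orbital shaker, then filtered with 30 min further shaking. Filtrate analysed by HPLC.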

[3] = tested on: Mycobacterium tuberculosis; assay: Antituberculosis activity against Mycobacterium tuberculosis H37Rv infected in mouse assessed as log reduction of CFU in spleen at 30 mg/kg qd for 7 days in a week for 4 weeks; format: functional
Procedure, shortened: (§1)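 Mice infected intranasally with 10³ H37Rv bacilli on day 0; from one week post-infection dosed orally daily, 7 days/week for 4 weeks, in MEPC vehicle (Capmul MCM, Cremophor-RH40, ethanol, 50 mM phosphate pH 6.8). Bacterial load in spleen estimated as log CFU by serial-dilution plating on 7H11 agar; ethambutol positive control.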

[4] = tested on: Mycobacterium tuberculosis; assay: Antituberculosis activity against Mycobacterium tuberculosis H37Rv infected in mouse assessed as log reduction of CFU in spleen at 100 mg/kg qd for 7 days in a week for 4 weeks; format: functional; procedure, shortened: as §1
[5] = Intrinsic clearance in human liver microsomes; format: ADME; conditions: read-out: CLH
Procedure, shortened: (§2)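 Compound depletion in human, mouse or rat liver microsomes, quantified by LC/MS/MS. In vitro half-life and hepatic extraction ratio measured, and metabolic clearance predicted from these.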

[6] = Intrinsic clearance in mouse liver microsomes; format: ADME; conditions: read-out: CLH; procedure, shortened: as §2
[7] = Cytotoxicity against human HepG2 cells; format: cell-based
[8] = Inhibition of Mycobacterium tuberculosis InhA
[9] = Volume of distribution at steady state in mouse at 5 mg/kg, iv; format: ADME, organism-based; conditions: in vivo, read-out: Vdss
Procedure, shortened: (§3)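 Mice dosed i.v. at 5 mg/kg (1 mg/mL in 20% 1,2-propanediol, 10% solutol HS15, pH 7.0 buffer). Plasma sampled at 0.02, 0.25, 0.75, 1.5, 3, 8 and 24 h, three mice per time point. Analysed by LC/MS/MS with warfarin as internal standard. Noncompartmental analysis of mean concentration–time profiles.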

[10] = Plasma clearance in mouse at 5 mg/kg, iv; format: ADME, organism-based; procedure, shortened: as §3
[11] = Terminal half life in mouse at 5 mg/kg, iv; format: ADME, organism-based; conditions: in vivo, read-out: beta t1/2 (converted); procedure, shortened: as §3
[12] = Cmax in mouse at 25 mg/kg, po; format: ADME, organism-based; set-up: dose 25 mg/kg, route oral; conditions: in vivo
Procedure, shortened: (§4)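 Plasma sampled at 0.08–24 h, three mice per time point. Plasma extracted with acetonitrile/methanol/acetic acid and quantified by LC/MS/MS (LLOQ 1–3 ng/mL).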

[13] = AUC in mouse at 25 mg/kg, po; format: ADME, organism-based; conditions: in vivo; procedure, shortened: as §4
[14] = Tmax in mouse at 25 mg/kg, po; format: ADME, organism-based; conditions: in vivo; procedure, shortened: as §4
[15] = Oral bioavailability in mouse at 25 mg/kg; format: ADME, organism-based; conditions: in vivo
[16] = tested on: Mycobacterium tuberculosis; assay: Antituberculosis activity against Mycobacterium tuberculosis H37Rv infected in mouse assessed as log reduction of CFU in lung at 30 mg/kg qd for 7 days in a week for 4 weeks; format: functional
Procedure, shortened: (§5)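 Acute model: mice infected intranasally day 0 with 10³ H37Rv bacilli; oral dosing began one week post-infection, daily 7 days/week (3 or 4 weeks). Oral vehicle was 0.5% Tween 80/0.5% methyl cellulose for the 3-week study and MEPC (Capmul MCM/Cremophor-RH40/ethanol/pH 6.8 phosphate buffer) for the 4-week study. Lungs homogenized, serial-dilution plated on 7H11 agar for CFU; ethambutol positive control.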

[17] = tested on: Mycobacterium tuberculosis; assay: Antituberculosis activity against Mycobacterium tuberculosis H37Rv infected in mouse assessed as log reduction of CFU in lung at 100 mg/kg qd for 7 days in a week for 4 weeks; format: functional; procedure, shortened: as §5
Cytochrome P450 3A4 = Cytochrome P450 3A4 (Homo sapiens, UniProt P08684); assay: Inhibition of CYP3A4 (unknown origin); format: ADME
Chain of Cytochrome P450 3A4 (P08684 whole entry): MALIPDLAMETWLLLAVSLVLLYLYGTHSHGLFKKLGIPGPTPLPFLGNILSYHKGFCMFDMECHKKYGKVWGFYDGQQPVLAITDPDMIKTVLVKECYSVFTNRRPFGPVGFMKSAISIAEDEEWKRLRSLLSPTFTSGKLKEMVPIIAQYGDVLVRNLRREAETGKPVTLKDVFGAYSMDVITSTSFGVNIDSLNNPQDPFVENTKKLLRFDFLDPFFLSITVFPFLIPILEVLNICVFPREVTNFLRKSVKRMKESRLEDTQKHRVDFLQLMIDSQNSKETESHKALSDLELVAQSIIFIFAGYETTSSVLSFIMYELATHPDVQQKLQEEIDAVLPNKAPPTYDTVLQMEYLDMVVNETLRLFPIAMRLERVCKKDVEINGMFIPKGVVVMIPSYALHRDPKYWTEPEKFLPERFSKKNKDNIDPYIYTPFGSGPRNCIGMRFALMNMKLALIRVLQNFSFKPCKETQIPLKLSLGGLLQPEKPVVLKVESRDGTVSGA

Cytochrome P450 2D6 = Cytochrome P450 2D6 (Homo sapiens, UniProt P10635); assay: Inhibition of CYP2D6 (unknown origin); format: ADME
Chain of Cytochrome P450 2D6 (P10635 whole entry): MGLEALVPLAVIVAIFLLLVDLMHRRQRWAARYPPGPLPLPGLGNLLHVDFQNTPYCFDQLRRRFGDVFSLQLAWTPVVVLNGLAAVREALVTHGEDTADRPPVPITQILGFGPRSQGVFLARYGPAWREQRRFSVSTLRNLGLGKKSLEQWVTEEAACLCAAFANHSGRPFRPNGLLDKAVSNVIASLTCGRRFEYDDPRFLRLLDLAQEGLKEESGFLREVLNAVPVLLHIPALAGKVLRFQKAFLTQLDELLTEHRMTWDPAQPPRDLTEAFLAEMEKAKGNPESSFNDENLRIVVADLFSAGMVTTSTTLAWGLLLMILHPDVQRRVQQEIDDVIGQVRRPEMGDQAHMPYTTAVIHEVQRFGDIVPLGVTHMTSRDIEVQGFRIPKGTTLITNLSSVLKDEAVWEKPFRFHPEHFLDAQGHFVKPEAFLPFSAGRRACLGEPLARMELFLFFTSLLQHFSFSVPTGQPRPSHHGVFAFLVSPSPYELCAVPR

Cytochrome P450 2C9 = Cytochrome P450 2C9 (Homo sapiens, UniProt P11712); assay: Inhibition of CYP2C9 (unknown origin); format: ADME
Chain of Cytochrome P450 2C9 (P11712 whole entry): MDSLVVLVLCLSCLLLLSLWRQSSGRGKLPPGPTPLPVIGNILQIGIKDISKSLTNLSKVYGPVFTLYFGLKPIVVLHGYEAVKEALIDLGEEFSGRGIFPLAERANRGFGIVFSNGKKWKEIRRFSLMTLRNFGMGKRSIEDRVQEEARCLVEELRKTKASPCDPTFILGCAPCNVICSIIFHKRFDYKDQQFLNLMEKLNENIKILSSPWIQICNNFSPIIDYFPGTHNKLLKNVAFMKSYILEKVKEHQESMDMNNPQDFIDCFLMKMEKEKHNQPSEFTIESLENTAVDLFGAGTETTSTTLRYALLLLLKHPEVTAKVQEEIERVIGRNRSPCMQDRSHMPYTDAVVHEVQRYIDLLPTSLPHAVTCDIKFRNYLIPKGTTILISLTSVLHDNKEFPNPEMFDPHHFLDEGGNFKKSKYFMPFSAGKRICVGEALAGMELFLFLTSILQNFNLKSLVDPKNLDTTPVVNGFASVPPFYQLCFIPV

[18] = Intrinsic clearance in rat liver microsomes; format: ADME; conditions: read-out: CLH; procedure, shortened: as §2
[19] = Cmax in mouse at 50 mg/kg, po; format: ADME, organism-based; set-up: dose 50 mg/kg, route oral; conditions: in vivo
Mus musculus [20] = assay: AUC in mouse at 50 mg/kg, po; format: ADME, organism-based; conditions: in vivo
[21] = Tmax in mouse at 50 mg/kg, po; format: ADME, organism-based; conditions: in vivo
Mus musculus [22] = assay: Oral bioavailability in mouse at 50 mg/kg; format: ADME, organism-based; conditions: in vivo
[23] = tested on: Mycobacterium tuberculosis; assay: Antituberculosis activity against Mycobacterium tuberculosis H37Rv infected in mouse assessed as log reduction of CFU in lung at 150 mg/kg qd for 7 days in a week for 3 weeks; format: functional; procedure, shortened: as §5

| SMILES | MIC50 [1] | solubility thermodynamic at 24 h [2] | other results |
| --- | --- | --- | --- |
| COc1ccccc1-c1c(O)cc(CC(C)C)[nH]c1=O | > 20 µM | – | – |
| CC(C)Cc1cc(O)c(C2CCCCC2)c(=O)[nH]1 | > 20 µM | – | – |
| COc1nc(CC(C)C)cc(O)c1-c1ccccc1 | > 20 µM | – | – |
| CC(C)Cc1cc(O)c(-c2ccc(Cl)cc2)c(=O)[nH]1 | > 20 µM | – | – |
| COc1nc2ccc(Br)cc2cc1[C@@H](c1ccccc1)[C@@](O)(CCN(C)C)c1cccc2ccccc12 [BEDAQUILINE] | 0.05 µM (≈ 0.0278 µg/mL) | – | – |
| CC(C)Cc1cc(O)c(-c2cccc(F)c2)c(=O)[nH]1 | 2.69 µM (≈ 0.703 µg/mL) | – | – |
| O=c1[nH]c(CC2CCCCC2)cc(O)c1-c1ccccc1 | 0.16 µM (≈ 0.0453 µg/mL) | 24 µM (≈ 6.8 µg/mL) | – |
| CC(C)Cc1cc(NS(C)(=O)=O)c(-c2ccccc2)c(=O)[nH]1 | > 20 µM | – | – |
| CC(C)Cc1cc(NCc2ccccc2)c(-c2ccccc2)c(=O)[nH]1 | > 20 µM | – | – |
| O=[N+]([O-])c1cn2c(n1)OC[C@@H](OCc1ccc(OC(F)(F)F)cc1)C2 [PRETOMANID] | 0.4 µM (≈ 0.144 µg/mL) | – | – |
| O=c1[nH]c(CC2CC2)cc(O)c1-c1ccccc1 | 4.53 µM (≈ 1.09 µg/mL) | 891 µM (≈ 215 µg/mL) | – |
| CC(C)Cc1cc(O)c(-c2cccnc2)c(=O)[nH]1 | > 20 µM | – | – |
| COc1cccc(-c2c(O)cc(CC(C)C)[nH]c2=O)c1 | > 20 µM | – | – |
| CC1(C)CCC(Cc2cc(O)c(-c3ccccc3)c(=O)[nH]2)CC1 | 0.05 µM (≈ 0.0156 µg/mL) | 25 µM (≈ 7.79 µg/mL) | Activity [3]: 2.5 log10CFU; Activity [4]: 2.8 log10CFU; microsomal CLint [5]: 59 µL/min/mg; microsomal CLint [6]: 45 µL/min/mg; CC50 [7]: > 20 µM; IC50 [8]: 0.57 µM; Vd [9]: 0.54 L/kg; clearance [10]: 13.6 mL/min/kg; half-life [11]: 67.8 min; Cmax [12]: 13.7 µM; AUC [13]: 65.8 µM·h; Tmax [14]: 6 h; bioavailability [15]: 66%; Activity [16]: 1 log10CFU; Activity [17]: 1.92 log10CFU |
| CC(C)Cc1cc(O)c(-c2ccccc2F)c(=O)[nH]1 | 6.31 µM (≈ 1.65 µg/mL) | – | – |
| CC(C)Cc1cc(O)c(-c2ccccc2)c(=O)n1Cc1ccccc1 | > 20 µM | – | – |
| CC(C)Cc1cc(O)c(-c2ccccc2Cl)c(=O)[nH]1 | 3.32 µM (≈ 0.922 µg/mL) | – | – |
| CN(C)Cc1cc(O)c(-c2ccccc2)c(=O)[nH]1 | > 20 µM | 671 µM (≈ 164 µg/mL) | – |
| CC(C)Cc1cc(O)c(Cc2ccccc2)c(=O)[nH]1 | > 20 µM | – | – |
| O=c1[nH]c(CC2CCOCC2)cc(O)c1-c1ccccc1 | 10.1 µM (≈ 2.88 µg/mL) | > 1000 µM | – |
| CC(C)Cc1cc(O)c(-c2ccc(F)cc2)c(=O)[nH]1 | 6.75 µM (≈ 1.76 µg/mL) | – | – |

| SMILES | MIC50 [1] | solubility thermodynamic at 24 h [2] | other results |
| --- | --- | --- | --- |
| CC(C)CCc1cc(O)c(-c2ccccc2)c(=O)[nH]1 | 1.51 µM (≈ 0.389 µg/mL) | 128 µM (≈ 32.9 µg/mL) | – |
| COc1ccc(-c2c(O)cc(CC(C)C)[nH]c2=O)cc1 | > 20 µM | – | – |
| CC(C)Cc1cc(O)c(-c2ccccc2)c(=O)[nH]1 | 1.54 µM (≈ 0.375 µg/mL) | 550 µM (≈ 134 µg/mL) | IC50 (Cytochrome P450 3A4): > 20 µM; IC50 (Cytochrome P450 2D6): > 20 µM; IC50 (Cytochrome P450 2C9): > 20 µM; microsomal CLint [18]: 3.4 µL/min/mg; microsomal CLint [5]: 20 µL/min/mg; microsomal CLint [6]: 22 µL/min/mg; CC50 [7]: > 20 µM; IC50 [8]: 9.6 µM; Vd [9]: 0.46 L/kg; half-life [11]: 72.6 min; Cmax [19]: 13.2 µM; AUC (Mus musculus [20]): 27.18 µM·h; Tmax [21]: 30 min; F (Mus musculus [22]): 55%; Activity [23]: 0.95 log10CFU |
| Oc1nc2ccccc2c(O)c1-c1ccccc1 | 13.2 µM (≈ 3.13 µg/mL) | – | – |
| CC(C)Cc1cc(O)c(-c2ccncc2)c(=O)[nH]1 | > 20 µM | – | – |
| CC(C)Cc1cc(O)c(-c2ccccn2)c(=O)[nH]1 | > 20 µM | – | – |
| Cc1cc(O)c(-c2ccccc2)c(=O)[nH]1 | > 20 µM | > 1000 µM | – |
| CC(C)Cc1nc(O)c(-c2ccccc2)c(=O)[nH]1 | > 20 µM | – | – |
| O=c1[nH]c(Cc2ccccc2)cc(O)c1-c1ccccc1 | 1.4 µM (≈ 0.388 µg/mL) | 40 µM (≈ 11.1 µg/mL) | – |
| O=c1[nH]c(CC2CCCC2)cc(O)c1-c1ccccc1 | 0.92 µM (≈ 0.248 µg/mL) | 144 µM (≈ 38.8 µg/mL) | – |
| CC(C)Cc1cc(N)c(-c2ccccc2)c(=O)[nH]1 | > 20 µM | – | – |
| O=c1[nH]c(CC2CCC2)cc(O)c1-c1ccccc1 | 1.19 µM (≈ 0.304 µg/mL) | 280 µM (≈ 71.5 µg/mL) | – |
| O=c1[nH]c(CC2CCC(F)(F)CC2)cc(O)c1-c1ccccc1 | 1.32 µM (≈ 0.422 µg/mL) | 104 µM (≈ 33.2 µg/mL) | – |
| CC(C)Cc1cc(O)c(-c2ccccc2)c(=O)o1 | 13.8 µM (≈ 3.37 µg/mL) | – | – |
| COc1cc(CC(C)C)[nH]c(=O)c1-c1ccccc1 | > 20 µM | – | – |
| CC(C)Cc1cc(O)c(-c2cccc(Cl)c2)c(=O)[nH]1 | 2.67 µM (≈ 0.742 µg/mL) | – | – |
| CC(C)Cc1ccc(-c2ccccc2)c(=O)[nH]1 | > 20 µM | – | – |
| CC(C)Cc1cc(O)c(-c2ccccc2)c(=O)n1C | 8.1 µM (≈ 2.08 µg/mL) | – | – |
| O=c1[nH]c(Cc2ccncc2)cc(O)c1-c1ccccc1 | 6.8 µM (≈ 1.89 µg/mL) | > 1000 µM | – |
| CC(C)Cc1cc(O)c(-c2ccccc2)c(=O)n1C(C)C | > 20 µM | – | – |
| NNC(=O)c1ccncc1 [ISONIAZID] | 0.33 µM (≈ 0.0453 µg/mL) | – | – |
